Experimental data reported in ChEMBL document CHEMBL1772977, “Synthesis and biological evaluation of novel 4-benzylpiperazine ligands for sigma-1 receptor imaging” (Bioorg Med Chem, 2011).

Experiments:
[1] = 1-Octanol-sodium phosphate buffer distribution coefficient, log D of the compound at pH 7.4; assay type: physicochemical
In short: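 Shake-flask partition of HPLC-purified radiotracer between 1-octanol and 0.05 mol/L sodium phosphate buffer pH 7.4, phases mutually pre-saturated (3 mL each). […] Octanol layer re-distributed until values were consistent. Triplicate, repeated three times.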

Blood [2] = test: Biodistribution in ICR mouse blood at 1 uCi, iv after 15 mins postinjection; assay type: ADME, organism-based; settings: in vivo, 0.25 h
In short: (§1)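 Female ICR mice (18–22 g, n = 5) received HPLC-purified radiotracer by tail vein (0.1 mL). They were killed by cervical fracture at the stated times. Blood and organs were removed, weighed and gamma-counted. Uptake expressed as percent injected dose per gram of tissue (%ID/g), given as mean with SD.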

Blood [3] = test: Biodistribution in ICR mouse blood at 1 uCi, iv after 30 mins postinjection; assay type: ADME, organism-based; settings: in vivo, 0.5 h; in short: as §1
Blood [4] = test: Biodistribution in ICR mouse blood at 1 uCi, iv after 60 mins postinjection; assay type: ADME, organism-based; settings: in vivo, 1 h; in short: as §1
Blood [5] = test: Biodistribution in ICR mouse blood at 1 uCi, iv after 120 mins postinjection; assay type: ADME, organism-based; settings: in vivo, 2 h; in short: as §1
Blood [6] = test: Biodistribution in ICR mouse blood at 1 uCi, iv after 240 mins postinjection; assay type: ADME, organism-based; settings: in vivo, 4 h; in short: as §1
Brain [7] = test: Biodistribution in ICR mouse brain at 1 uCi, iv after 15 mins postinjection; assay type: ADME, organism-based; settings: in vivo, 0.25 h; in short: as §1
Brain [8] = test: Biodistribution in ICR mouse brain at 1 uCi, iv after 30 mins postinjection; assay type: ADME, organism-based; settings: in vivo, 0.5 h; in short: as §1
Brain [9] = test: Biodistribution in ICR mouse brain at 1 uCi, iv after 60 mins postinjection; assay type: ADME, organism-based; settings: in vivo, 1 h; in short: as §1
Brain [10] = test: Biodistribution in ICR mouse brain at 1 uCi, iv after 120 mins postinjection; assay type: ADME, organism-based; settings: in vivo, 2 h; in short: as §1
Brain [11] = test: Biodistribution in ICR mouse brain at 1 uCi, iv after 240 mins postinjection; assay type: ADME, organism-based; settings: in vivo, 4 h; in short: as §1
Heart [12] = test: Biodistribution in ICR mouse heart at 1 uCi, iv after 15 mins postinjection; assay type: ADME, organism-based; settings: in vivo, 0.25 h; in short: as §1
Heart [13] = test: Biodistribution in ICR mouse heart at 1 uCi, iv after 30 mins postinjection; assay type: ADME, organism-based; settings: in vivo, 0.5 h; in short: as §1
Heart [14] = test: Biodistribution in ICR mouse heart at 1 uCi, iv after 60 mins postinjection; assay type: ADME, organism-based; settings: in vivo, 1 h; in short: as §1
Heart [15] = test: Biodistribution in ICR mouse heart at 1 uCi, iv after 120 mins postinjection; assay type: ADME, organism-based; settings: in vivo, 2 h; in short: as §1
Heart [16] = test: Biodistribution in ICR mouse heart at 1 uCi, iv after 240 mins postinjection; assay type: ADME, organism-based; settings: in vivo, 4 h; in short: as §1
Liver [17] = test: Biodistribution in ICR mouse liver at 1 uCi, iv after 15 mins postinjection; assay type: ADME, organism-based; settings: in vivo, 0.25 h; in short: as §1
Liver [18] = test: Biodistribution in ICR mouse liver at 1 uCi, iv after 30 mins postinjection; assay type: ADME, organism-based; settings: in vivo, 0.5 h; in short: as §1
Liver [19] = test: Biodistribution in ICR mouse liver at 1 uCi, iv after 60 mins postinjection; assay type: ADME, organism-based; settings: in vivo, 1 h; in short: as §1
Liver [20] = test: Biodistribution in ICR mouse liver at 1 uCi, iv after 120 mins postinjection; assay type: ADME, organism-based; settings: in vivo, 2 h; in short: as §1
Liver [21] = test: Biodistribution in ICR mouse liver at 1 uCi, iv after 240 mins postinjection; assay type: ADME, organism-based; settings: in vivo, 4 h; in short: as §1
Spleen [22] = test: Biodistribution in ICR mouse spleen at 1 uCi, iv after 15 mins postinjection; assay type: ADME, organism-based; settings: in vivo, 0.25 h; in short: as §1
Spleen [23] = test: Biodistribution in ICR mouse spleen at 1 uCi, iv after 30 mins postinjection; assay type: ADME, organism-based; settings: in vivo, 0.5 h; in short: as §1
Spleen [24] = test: Biodistribution in ICR mouse spleen at 1 uCi, iv after 60 mins postinjection; assay type: ADME, organism-based; settings: in vivo, 1 h; in short: as §1
Spleen [25] = test: Biodistribution in ICR mouse spleen at 1 uCi, iv after 120 mins postinjection; assay type: ADME, organism-based; settings: in vivo, 2 h; in short: as §1
Spleen [26] = test: Biodistribution in ICR mouse spleen at 1 uCi, iv after 240 mins postinjection; assay type: ADME, organism-based; settings: in vivo, 4 h; in short: as §1
Lung [27] = test: Biodistribution in ICR mouse lung at 1 uCi, iv after 15 mins postinjection; assay type: ADME, organism-based; settings: in vivo, 0.25 h; in short: as §1
Lung [28] = test: Biodistribution in ICR mouse lung at 1 uCi, iv after 30 mins postinjection; assay type: ADME, organism-based; settings: in vivo, 0.5 h; in short: as §1

[125I]c1ccc(CN2CCN(Cc3ccc4c(c3)OCO4)CC2)cc1
logD [1]: 2.98 | Drug uptake (Blood [2]): 1.34 % ID/g | Drug uptake (Blood [3]): 0.88 % ID/g | Drug uptake (Blood [4]): 0.81 % ID/g | Drug uptake (Blood [5]): 0.77 % ID/g | Drug uptake (Blood [6]): 0.72 % ID/g | Drug uptake (Brain [7]): 5.03 % ID/g | Drug uptake (Brain [8]): 4.96 % ID/g | Drug uptake (Brain [9]): 4.63 % ID/g | Drug uptake (Brain [10]): 3.75 % ID/g | Drug uptake (Brain [11]): 2.09 % ID/g | Drug uptake (Heart [12]): 3.98 % ID/g | Drug uptake (Heart [13]): 2.79 % ID/g | Drug uptake (Heart [14]): 1.71 % ID/g | Drug uptake (Heart [15]): 1.24 % ID/g | Drug uptake (Heart [16]): 0.75 % ID/g | Drug uptake (Liver [17]): 9 % ID/g | Drug uptake (Liver [18]): 6.39 % ID/g | Drug uptake (Liver [19]): 5.68 % ID/g | Drug uptake (Liver [20]): 5.08 % ID/g | Drug uptake (Liver [21]): 3.95 % ID/g | Drug uptake (Spleen [22]): 6.68 % ID/g | Drug uptake (Spleen [23]): 6.53 % ID/g | Drug uptake (Spleen [24]): 5.7 % ID/g | Drug uptake (Spleen [25]): 4.79 % ID/g | Drug uptake (Spleen [26]): 2.83 % ID/g | Drug uptake (Lung [27]): 12.49 % ID/g | Drug uptake (Lung [28]): 8.7 % ID/g
